# Reference: ChEMBL document CHEMBL4477216, “Discovery and Optimization of Small Molecule Splicing Modifiers of Survival Motor Neuron 2 as a Treatment for Spinal Muscular Atrophy” (J Med Chem, 2016)
# Tests used:
# Mus musculus [1] = assay: In vivo inhibition of mRNA splicing of human SMN2 exon 7 in FVB.Cg-Tg(SMN2 delta 7 exon)4299Ahmb Tg(SMN2)89Ahmb Smn1tm1Msd/J mouse assessed as increase in SMN protein level in quadriceps at 1 mg/kg, ip qd administered on postnatal day 3 to day 9 by HTRF assay relative to control; assay type: functional; set-up: scale not given: the % may be the effect or the level left
# Outline: (§1)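 Homozygous Δ7 SMA mice were dosed IP once daily from PND3 to PND9 with compound or vehicle (100% DMSO solution, 2.5 mL/kg). Brain, spinal cord and quadriceps were homogenized in RIPA buffer with protease inhibitors. SMN was read by HTRF (anti-SMN d2 and Kryptate antibodies, overnight rt, 665/620 nm) and normalized to BCA total protein. Values are % change versus vehicle ±SD; 5-11 mice per group.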
# Homo sapiens [2] = organism: Homo sapiens; assay: Inhibition of mRNA splicing of human SMN2 exon 7 transfected in HEK293H cells assessed as compound concentration required to increase full-length SMN2 mRNA level by 1.5 times after 24 hrs by RT-qPCR analysis relative to GAPDH; assay type: cell-based
# Outline: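 HEK293H cells stably carrying the SMN2 minigene (exon 6 to 5' exon 8 fused to firefly luciferase) were plated and held for 6 h, then treated 24 h in duplicate at varying concentrations (0.5% DMSO). Full-length minigene mRNA and GAPDH were quantified by TaqMan RT-qPCR using actual PCR efficiencies. Results were normalized to GAPDH and DMSO and expressed as fold change versus DMSO.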
# Mus musculus [3] = assay: In vivo inhibition of mRNA splicing of human SMN2 exon 7 in FVB.Cg-Tg(SMN2 delta 7 exon)4299Ahmb Tg(SMN2)89Ahmb Smn1tm1Msd/J mouse assessed as increase in SMN protein level in brain at 3 mg/kg, ip qd administered on postnatal day 3 to day 9 by HTRF assay relative to control; assay type: functional; set-up: scale not given: the % may be the effect or the level left; outline: as §1
# Mus musculus [4] = assay: In vivo inhibition of mRNA splicing of human SMN2 exon 7 in FVB.Cg-Tg(SMN2 delta 7 exon)4299Ahmb Tg(SMN2)89Ahmb Smn1tm1Msd/J mouse assessed as median survival time at 1 mg/kg/day, ip administered on postnatal day 3 to day 23 (reference value: 14 days); assay type: functional
# Mus musculus [5] = assay: In vivo inhibition of mRNA splicing of human SMN2 exon 7 in FVB.Cg-Tg(SMN2 delta 7 exon)4299Ahmb Tg(SMN2)89Ahmb Smn1tm1Msd/J mouse assessed as increase in SMN protein level in quadriceps at 3 mg/kg, ip qd administered on postnatal day 3 to day 9 by HTRF assay relative to control; assay type: functional; set-up: scale not given: the % may be the effect or the level left; outline: as §1
# Mus musculus [6] = assay: In vivo inhibition of mRNA splicing of human SMN2 exon 7 in FVB.Cg-Tg(SMN2 delta 7 exon)4299Ahmb Tg(SMN2)89Ahmb Smn1tm1Msd/J mouse assessed as median survival time at 6 mg/kg/day, po bid administered on postnatal day 24 (reference value: 14 days); assay type: functional
# Mus musculus [7] = assay: In vivo inhibition of mRNA splicing of human SMN2 exon 7 in FVB.Cg-Tg(SMN2 delta 7 exon)4299Ahmb Tg(SMN2)89Ahmb Smn1tm1Msd/J mouse assessed as median survival time at 20 mg/kg/day, po bid administered on postnatal day 24 (reference value: 14 days); assay type: functional
# Homo sapiens [8] = organism: Homo sapiens; assay: Inhibition of mRNA splicing of SMN2 exon 7 in GM03813 fibroblasts derived from SMA patient assessed as compound concentration required to increase SMN protein level by 1.5 times after 24 hrs by HTRF assay
# Mus musculus [9] = assay: In vivo inhibition of mRNA splicing of human SMN2 exon 7 in FVB.Cg-Tg(SMN2 delta 7 exon)4299Ahmb Tg(SMN2)89Ahmb Smn1tm1Msd/J mouse assessed as increase in SMN protein level in spinal cord at 1 mg/kg, ip qd administered on postnatal day 3 to day 9 by HTRF assay relative to control; assay type: functional; set-up: scale not given: the % may be the effect or the level left; outline: as §1
# Mus musculus [10] = assay: In vivo inhibition of mRNA splicing of human SMN2 exon 7 in FVB.Cg-Tg(SMN2 delta 7 exon)4299Ahmb Tg(SMN2)89Ahmb Smn1tm1Msd/J mouse assessed as median survival time at 3 mg/kg/day, ip administered on postnatal day 3 to day 23 (reference value: 14 days); assay type: functional
# Mus musculus [11] = assay: In vivo inhibition of mRNA splicing of human SMN2 exon 7 in FVB.Cg-Tg(SMN2 delta 7 exon)4299Ahmb Tg(SMN2)89Ahmb Smn1tm1Msd/J mouse assessed as median survival time at 2 mg/kg/day, po bid administered on postnatal day 24 (reference value: 14 days); assay type: functional
# Mus musculus [12] = assay: In vivo inhibition of mRNA splicing of human SMN2 exon 7 in FVB.Cg-Tg(SMN2 delta 7 exon)4299Ahmb Tg(SMN2)89Ahmb Smn1tm1Msd/J mouse assessed as median survival time at 0.6 mg/kg/day, po bid administered on postnatal day 24 (reference value: 14 days); assay type: functional
# Mus musculus [13] = assay: In vivo inhibition of mRNA splicing of human SMN2 exon 7 in FVB.Cg-Tg(SMN2 delta 7 exon)4299Ahmb Tg(SMN2)89Ahmb Smn1tm1Msd/J mouse assessed as median survival time at 0.3 mg/kg/day, ip administered on postnatal day 3 to day 23 (reference value: 14 days); assay type: functional
# Mus musculus [14] = assay: In vivo inhibition of mRNA splicing of human SMN2 exon 7 in FVB.Cg-Tg(SMN2 delta 7 exon)4299Ahmb Tg(SMN2)89Ahmb Smn1tm1Msd/J mouse assessed as median survival time at 0.1 mg/kg/day, ip administered on postnatal day 3 to day 23 (reference value: 14 days); assay type: functional
# Mus musculus [15] = assay: In vivo inhibition of mRNA splicing of human SMN2 exon 7 in FVB.Cg-Tg(SMN2 delta 7 exon)4299Ahmb Tg(SMN2)89Ahmb Smn1tm1Msd/J mouse assessed as increase in SMN protein level in spinal cord at 0.03 mg/kg, ip qd administered on postnatal day 3 to day 9 by HTRF assay relative to control; assay type: functional; set-up: scale not given: the % may be the effect or the level left; outline: as §1
# Mus musculus [16] = assay: In vivo inhibition of mRNA splicing of human SMN2 exon 7 in FVB.Cg-Tg(SMN2 delta 7 exon)4299Ahmb Tg(SMN2)89Ahmb Smn1tm1Msd/J mouse assessed as increase in SMN protein level in brain at 0.03 mg/kg, ip qd administered on postnatal day 3 to day 9 by HTRF assay relative to control; assay type: functional; set-up: scale not given: the % may be the effect or the level left; outline: as §1
# Mus musculus [17] = assay: In vivo inhibition of mRNA splicing of human SMN2 exon 7 in FVB.Cg-Tg(SMN2 delta 7 exon)4299Ahmb Tg(SMN2)89Ahmb Smn1tm1Msd/J mouse assessed as increase in SMN protein level in quadriceps at 0.03 mg/kg, ip qd administered on postnatal day 3 to day 9 by HTRF assay relative to control; assay type: functional; set-up: scale not given: the % may be the effect or the level left; outline: as §1
Compound,Activity (Mus musculus [1]) [%],EC1.5 (Homo sapiens [2]) [nM],Activity (Mus musculus [3]) [%],MST (Mus musculus [4]) [days],Activity (Mus musculus [5]) [%],MST (Mus musculus [6]) [days],MST (Mus musculus [7]) [days],EC1.5 (Homo sapiens [8]) [nM],Activity (Mus musculus [9]) [%],MST (Mus musculus [10]) [days],MST (Mus musculus [11]) [days],MST (Mus musculus [12]) [days],MST (Mus musculus [13]) [days],MST (Mus musculus [14]) [days],Activity (Mus musculus [15]) [%],Activity (Mus musculus [16]) [%],Activity (Mus musculus [17]) [%]
Cc1cn2nc(-c3cc(=O)n4cc(N5CCN(C)CC5)ccc4n3)cc2c(C)n1,129,35,230,45,218,45,>190,160,123,>190,,,,,,,
Cc1cn2cc(-c3cc4ccc(N5CCN(C)CC5)cc4c(=O)o3)nc2c(C)n1,343,,395,,517,,,,203,,>100,>100,>100,>100,,,
CCN1CCN(c2ccc3cc(-c4cn5cc(C)nc(C)c5n4)c(=O)oc3c2)C[C@@H]1C,,,,>150,,>150,,44,,,>55,34,>55,34,7,-10,-3
